Published values gathered from unrelated publications.
Lines come from different studies, so protocols differ.
Target: Serine/threonine-protein kinase 26 (STK26, Homo sapiens, UniProt Q9P289)

SMILES	assay	conditions	remaining binding [%]
C=CC(=O)N1CCC(C(=O)NCC(=O)N2CCN(c3nc(-c4cnc(N)nc4C(F)F)nc(N4CCOCC4)n3)CC2)CC1	binding, competition with immobilised ligand	1 µM	100
COc1ncc2cc3ccccc3nc2c1C#N	cell-free assay, competition with immobilised ligand	5 µM	100
CNC(=O)[C@@H]1CC[C@@H](n2c(-c3ccc4cnccc4c3)nc3ccc(C(=O)NCc4cccc(C(N)=O)c4)cc32)C1	binding, competition with immobilised ligand	1 µM	100
O=C(c1ccc(Nc2ncc(Cl)c(-c3cc4ccccc4s3)n2)cc1)N1CCC(N2CCCC2)CC1	binding, competition with immobilised ligand	1 µM	66
c1cncc(-c2cccc(Nc3nccc(NC4CCCCC4)n3)c2)c1	binding, competition with immobilised ligand	10 µM	83
O=C(NCCCN1CCOCC1)c1ccc(Nc2ncc(Cl)c(-c3ccc(Cl)s3)n2)cc1	binding, competition with immobilised ligand	1 µM	16
CN([C@@H]1CCc2c(CC(=O)O)c3cc(S(C)(=O)=O)ccc3n2C1)S(=O)(=O)c1ccc(F)cc1	cell-free assay, competition with immobilised ligand	1 µM	77
Nc1ncc2c(n1)-c1c([nH]c3ccc(C#CC4CC4)cc13)CCCC2	binding, competition with immobilised ligand	1 µM	99
O=C(Nc1cccnn1)N1CCC(=Cc2cccc(Oc3ccc(C(F)(F)F)cn3)c2)CC1	cell-free assay, competition with immobilised ligand	1 µM	100
O=C(NCC1CCOCC1)c1n[nH]cc1NC(=O)c1c(F)cccc1F	binding, competition with immobilised ligand	1 µM	77
CS(=O)(=O)N1CCCC(NC(=O)[C@H](CCC2CCCCC2)NC(=O)c2ccc(CNC(=O)c3cnc4ccccn34)cc2)C1 (some centres unmarked)	cell-free assay, competition with immobilised ligand	0.1 µM	100
Cc1cnc(Nc2ccc(C(=O)N3CCC(N4CCCC4)CC3)cc2)nc1-c1cc2ccccc2s1	binding, competition with immobilised ligand	1 µM	77
CN([C@@H]1CCc2c(CC(=O)O)c3ccccc3n2C1)S(=O)(=O)c1ccc(F)cc1	cell-free assay, competition with immobilised ligand	1 µM	79
CN1CCN(c2ccc(Nc3nccc(-c4cccc([N+](=O)[O-])c4)n3)cc2C(F)(F)F)CC1	binding	10 µM	33
